Measurements from ChEMBL document CHEMBL1128321, “Piperazinylalkyl heterocycles as potential antipsychotic agents” (J Med Chem, 1995).

What was measured:
Rattus norvegicus [1] = assay: Conditioned avoidance response activity was determined by the ability to block the conditioned avoidance of a foot shock at 5 mg/kg(ip); assay type: functional
Summary of the method: (§1)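 Male Fischer 344 rats (300–500 g) trained on a discrete-trial single-lever task, pressing the lever to avoid an impending shock; block of responding read at time of peak effect. Escape loss = percent of animals failing to escape the shock; >20% escape loss with CAR inhibition taken as potential for sedation.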

Rattus norvegicus [2] = assay: Percentage of animals failing to escape shock was measured, affording a rough index for nonspecific sedation at 5 mg/kg(ip)
[3] = molecular target: T1, 5-hydroxytryptamine receptor 1A (Rattus norvegicus, UniProt P19327); assay: Binding affinity was determined against 5-hydroxytryptamine 1A receptor using […]
T1 sequence (P19327 whole entry): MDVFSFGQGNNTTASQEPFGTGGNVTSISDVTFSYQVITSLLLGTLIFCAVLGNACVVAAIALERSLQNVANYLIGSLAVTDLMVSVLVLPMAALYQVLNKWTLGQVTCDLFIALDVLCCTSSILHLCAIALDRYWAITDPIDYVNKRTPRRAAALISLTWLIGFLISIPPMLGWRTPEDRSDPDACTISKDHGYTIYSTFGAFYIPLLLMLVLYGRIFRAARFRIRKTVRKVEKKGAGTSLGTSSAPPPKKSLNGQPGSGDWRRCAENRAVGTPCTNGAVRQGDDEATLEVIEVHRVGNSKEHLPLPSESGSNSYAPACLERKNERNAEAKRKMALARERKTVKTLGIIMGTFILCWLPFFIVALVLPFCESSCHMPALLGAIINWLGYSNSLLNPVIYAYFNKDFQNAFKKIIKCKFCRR

[4] = Stability half-life at pH-2; assay type: physicochemical
Summary of the method: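 Half-life measured in solution at pH 2, about 3 × 10⁻³ M compound in citric acid–phosphate buffer at 22 °C.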

Rattus norvegicus [5] = assay: Conditioned avoidance response activity was determined by the ability to block the conditioned avoidance of a foot shock at 15 mg/kg(ip); assay type: functional; summary of the method: as §1

Structure (SMILES)	inhibition in vivo at 5 mg/kg (Rattus norvegicus [1]) [%]	Esc loss (Rattus norvegicus [2]) [%]	Ki [3] [nM]	half-life [4] [h]	inhibition in vivo at 15 mg/kg (Rattus norvegicus [5]) [%]
COc1ccccc1N1CCN(Cc2ccc(CN(C(C)=O)C(C)C)n2C)CC1.O=C(O)CCC(=O)O	8	0	16	–	–
COc1ccccc1N1CCN(Cc2ccc(CN(C)S(C)(=O)=O)n2C)CC1.O=C(O)CCC(=O)O	23	4	11	2.87	–
COc1ccccc1N1CCN(CCc2ccc(C(=O)C(=O)N3CCCCC3)n2C)CC1.O=C(O)CCC(=O)O	45	26	25	–	–
COc1ccccc1N1CCN(Cc2ccc(CNC(C)=O)n2C)CC1.O=C(O)CCC(=O)O	14	3	–	–	–
CNC(=O)c1ccc(CN2CCN(c3ccccc3OC(C)C)CC2)n1C.O=C(O)CCC(=O)O	15	0	57	72.4	–
CC(C)NC(=O)c1ccc(CN2CCN(c3ccccc3OC(C)C)CC2)n1C.O=C(O)CCC(=O)O	1	0	48	382	–
COc1ccccc1N1CCN(Cc2ccc(CN(Cc3ccccc3)C(=O)c3ccccc3)n2C)CC1.O=C(O)CCC(=O)O	8	0	–	–	–
COc1ccccc1N1CCN(Cc2ccc(CN(C)S(=O)(=O)C(C)C)n2C)CC1.O=C(O)CCC(=O)O	6	0	39	2.17	–
CCCCS(=O)(=O)N(C)Cc1ccc(CN2CCN(c3ccccc3OC(C)C)CC2)n1C.O=C(O)CCC(=O)O	2	0	18	2.5	–
CC(C)Oc1ccccc1N1CCN(Cc2ccc(CN(C)S(C)(=O)=O)n2C)CC1.O=C(O)CCC(=O)O	8	0	–	3.7	–
COc1ccccc1N1CCN(Cc2ccc(CN(Cc3ccccc3)C(C)=O)n2C)CC1.O=C(O)CCC(=O)O	3	0	–	–	–
CC(C)Oc1ccccc1N1CCN(Cc2ccc(CN(C(=O)C(C)C)C(C)C)n2C)CC1.O=C(O)CCC(=O)O	0	0	1.9	–	–
CCCCC(=O)N(C)Cc1ccc(CN2CCN(c3ccccc3OC)CC2)n1C.O=C(O)CCC(=O)O	2	1	4.5	–	–
CCCCC(=O)N(C)Cc1ccc(CN2CCN(c3ccccc3OC(C)C)CC2)n1C.O=C(O)CCC(=O)O	4	0	0.25	–	–
COc1ccccc1N1CCN(Cc2ccc(CN(C)C(C)=O)n2C)CC1.O=C(O)CCC(=O)O	52	2	39	–	–
CC(C)Oc1ccccc1N1CCN(Cc2ccc(CN(C)S(=O)(=O)C(C)C)n2C)CC1.O=C(O)CCC(=O)O	–	0	5.7	–	0
CC(C)Oc1ccccc1N1CCN(Cc2ccc(CN(C)C(=O)C(C)C)n2C)CC1.O=C(O)CCC(=O)O	3	0	0.84	1.07	–
CCCCS(=O)(=O)N(C)Cc1ccc(CN2CCN(c3ccccc3OC)CC2)n1C.O=C(O)CCC(=O)O	7	1	7.1	3.7	–
CC(C)Oc1ccccc1N1CCN(Cc2ccc(C(=O)N3CCCCC3)s2)CC1.O=C(O)CCC(=O)O	56	18	4.2	–	–
CC(C)Oc1ccccc1N1CCN(CCc2ccc(C(=O)C(=O)N3CCOCC3)n2C)CC1.O=C(O)CCC(=O)O	2	0	9.4	85	–
CC(C)Oc1ccccc1N1CCN(Cc2ccc(CN(C(=O)C3CCCCC3)C(C)C)n2C)CC1.O=C(O)CCC(=O)O	13	0	4.7	–	–

Structure (SMILES)	inhibition in vivo at 5 mg/kg (Rattus norvegicus [1]) [%]	Esc loss (Rattus norvegicus [2]) [%]	Ki [3] [nM]	half-life [4] [h]	inhibition in vivo at 15 mg/kg (Rattus norvegicus [5]) [%]
COc1ccccc1N1CCN(Cc2ccc(CN(C(=O)C3CCCCC3)C(C)C)n2C)CC1.O=C(O)CCC(=O)O	36	26	11	–	–
CC(=O)N(C)Cc1ccc(CN2CCN(c3ccccc3OC(C)C)CC2)n1C.O=C(O)CCC(=O)O	63	2	12	1.17	–
COc1ccccc1N1CCN(Cc2ccc(CN3CCCCCC3=O)o2)CC1.O=C(O)CCC(=O)O	–	11	27	–	93
O=C(O)CCC(=O)O.O=C1CCCCN1Cc1ccc(CN2CCN(c3cccc4ccoc34)CC2)s1	63	5	0.07	–	–
CC(C)Oc1ccccc1N1CCN(CC2CC(CN3CCCCC3=O)=NO2)CC1 (configuration not stated)	69	20	10	–	–
CCCN(Cc1ccc(CN2CCN(c3ccccc3OC)CC2)n1C)S(=O)(=O)c1ccccc1	–	0	–	–	0
CC(C)Oc1ccccc1N1CCN(CC2CC(CO)=NO2)CC1 (configuration not stated)	96	26	120	60.9	–
CC(C)Oc1ccccc1N1CCN(Cc2cc(CO)no2)CC1	29	1	–	57.7	–
COc1ccccc1N1CCN(Cc2ccc(CN(C(C)C)S(C)(=O)=O)n2C)CC1	1	0	–	–	–
CC(C)Oc1ccccc1N1CCN(Cc2ccc(C(=O)N3CCCCCC3)s2)CC1.Cl	8	3	3.2	–	–
CC(C)Oc1ccccc1N1CCN(Cc2cc(CN3CCCCC3=O)no2)CC1.Cl	0	0	94	18.3	–
COc1ccccc1N1CCN(Cc2ccc(CCN3CCCCC3=O)n2C)CC1.Cl	75	9	–	< 0.117	–
CC(C)Oc1ccccc1N1CCN(Cc2cc(C(=O)N3CCCCC3)cs2)CC1.Cl	72	34	2.5	–	–
CC(C)Oc1ccccc1N1CCN(Cc2ccc(CCN3CCCCC3=O)n2C)CC1.Cl	77	27	–	< 0.217	–
CC(C)Oc1ccccc1N1CCN(Cc2ccc(C(=O)N3CCCCC3)n2C)CC1.Cl	–	5	–	–	56
Cl.O=C(c1ccc(CN2CCN(c3cccc4ccoc34)CC2)s1)N1CCCCC1	3	0	0.63	–	–
CC(C)Oc1ccccc1N1CCN(Cc2cc(C(=O)N3CCCCCC3)cs2)CC1.Cl	45	4	0.41	–	–
CC(C)Oc1ccccc1N1CCN(Cc2ccc(CN3CCCCC3=O)s2)CC1.Cl	58	3	3.1	–	–
CC(C)Oc1ccccc1N1CCN(Cc2cccc(CN3CCCCC3=O)n2)CC1.Cl	85	15	829	70.3	–
CC(C)Oc1ccccc1N1CCN(Cc2cccc(C(=O)N3CCCCC3)c2)CC1 [MAZAPERTINE]	98	–	–	–	–
